Assay results from ChEMBL document CHEMBL1126043, “Novel thiazolidine-2,4-diones as potent euglycemic agents” (1992).

Tests used:
Assay type in all cases: functional
Mus musculus [1] = assay: In vivo euglycemic activity (administered by oral gavage) in C57/6J-ob/ob mice by normalization of blood glucose levels at a dose of 10 mg/kg.
Procedure, shortened: (§1)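 Mice bled from retro-orbital sinus into tubes with 2% sodium heparin for baseline glucose, then dosed by oral gavage once daily for 4 days in 0.25% (w/v) methylcellulose in water, no pH adjustment (0.1 mL per 20 g). Bled 24 h after fourth dose. Samples centrifuged 2 min at 10000g. Plasma glucose measured by hexokinase UV method. Results scaled to vehicle (0%) and ciglitazone 50 mg/kg (100%).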

Mus musculus [2] = assay: In vivo euglycemic activity (administered by oral gavage) in C57/6J-ob/ob mice measured by normalization of blood glucose levels at a dose of 5 mg/kg.
Mus musculus [3] = assay: In vivo euglycemic activity of the compound (administered by oral gavage) in C57/6J-ob/ob mice is measured by normalization of blood glucose levels at a dose of 2.5(mg/kg); procedure, shortened: as §1
Mus musculus [4] = assay: In vivo euglycemic activity (administered by oral gavage) in C57/6J-ob/ob mice by normalization of blood glucose levels at a dose of 1 mg/kg.; procedure, shortened: as §1
Mus musculus [5] = assay: In vivo euglycemic activity (administered by oral gavage) in C57/6J-ob/ob mice by normalization of blood glucose levels at a dose of 0.5 mg/kg.; procedure, shortened: as §1

Structure (SMILES): COc1ccc(CCC(=O)c2ccc(CC3SC(=O)NC3=O)cc2)cc1 (stereo not drawn)
- Normalization (Mus musculus [1]): 50%

Structure (SMILES): Cc1nc(-c2ccccc2)sc1CCC(=O)c1ccc(CC2SC(=O)NC2=O)cc1 (stereo not drawn)
- Normalization (Mus musculus [2]): 75%
- Normalization (Mus musculus [3]): 33%

Structure (SMILES): Cc1ccc(-c2nc(CCC(=O)c3ccc(CC4SC(=O)NC4=O)s3)co2)cc1 (stereo not drawn)
- Normalization (Mus musculus [3]): 0%
- Normalization (Mus musculus [4]): 10%

Structure (SMILES): Cc1oc(-c2ccc(Cl)cc2)nc1CCC(=O)c1ccc(CC2SC(=O)NC2=O)s1 (stereo not drawn)
- Normalization (Mus musculus [3]): 100%
- Normalization (Mus musculus [4]): 51%

Structure (SMILES): Cc1ccc(-c2nc(CCC(=O)c3ccc(/C=C4\SC(=O)NC4=O)cc3)c(C)o2)o1
- Normalization (Mus musculus [5]): 1%
- Normalization (Mus musculus [4]): 76%

Structure (SMILES): Cc1oc(-c2ccccc2)nc1CC/C(=N\OCc1ccccc1)c1ccc(CC2SC(=O)NC2=O)cc1 (stereo not drawn)
- Normalization (Mus musculus [2]): 17%

Structure (SMILES): Cc1oc(-c2ccccc2)nc1CC/C(=N\O)c1ccc(CC2SC(=O)NC2=O)cc1 (stereo not drawn)
- Normalization (Mus musculus [2]): 100%
- Normalization (Mus musculus [5]): 0%
- Normalization (Mus musculus [4]): 99%

Structure (SMILES): COc1ccc(/C=C/C(=O)c2ccc(CC3SC(=O)NC3=O)cc2)cc1 (stereo not drawn)
- Normalization (Mus musculus [2]): 0%
- Normalization (Mus musculus [1]): 68%

Structure (SMILES): Cc1oc(-c2ccccc2)nc1CCSc1ccc(CC2SC(=O)NC2=O)cc1 (stereo not drawn)
- Normalization (Mus musculus [5]): 0%

Structure (SMILES): Cc1ccc(-c2nc(CCC(=O)c3ccc(/C=C4\SC(=O)NC4=O)cc3)co2)cc1
- Normalization (Mus musculus [4]): 53%

Structure (SMILES): COc1ccccc1CCC(=O)c1ccc(CC2SC(=O)NC2=O)cc1 (stereo not drawn)
- Normalization (Mus musculus [1]): 0%

Structure (SMILES): Cc1ccc(-c2nc(CCC(=O)c3ccc(CC4SC(=O)NC4=O)s3)c(C)o2)cc1 (stereo not drawn)
- Normalization (Mus musculus [5]): 27%
- Normalization (Mus musculus [4]): 100%

Structure (SMILES): O=C1NC(=O)C(Cc2ccc(C(=O)/C=C/c3ccc(Br)cc3)cc2)S1 (stereo not drawn)
- Normalization (Mus musculus [1]): 28%

Structure (SMILES): CO/N=C(\CCc1nc(-c2ccccc2)oc1C)c1ccc(CC2SC(=O)NC2=O)cc1 (stereo not drawn)
- Normalization (Mus musculus [2]): 100%
- Normalization (Mus musculus [4]): 0%

Structure (SMILES): Cc1oc(-c2ccccc2)nc1CCC(O)c1ccc(CC2SC(=O)NC2=O)s1 (stereo not drawn)
- Normalization (Mus musculus [2]): 100%
- Normalization (Mus musculus [4]): 23%

Structure (SMILES): O=C1NC(=O)C(Cc2ccc(C(O)CCc3ccccc3)cc2)S1 (stereo not drawn)
- Normalization (Mus musculus [2]): 47%
- Normalization (Mus musculus [1]): 89%

Structure (SMILES): CCOC(=O)c1ccc(/C=C/C(=O)c2ccc(CC3SC(=O)NC3=O)cc2)cc1 (stereo not drawn)
- Normalization (Mus musculus [1]): 4%

Structure (SMILES): Cc1oc(-c2ccccc2)nc1CN(C)C(=O)c1ccc(CC2SC(=O)NC2=O)cc1 (stereo not drawn)
- Normalization (Mus musculus [2]): 83%
- Normalization (Mus musculus [3]): 0%

Structure (SMILES): Cc1oc(-c2cccs2)nc1CCC(=O)c1ccc(/C=C2\SC(=O)NC2=O)cc1
- Normalization (Mus musculus [4]): 100%

Structure (SMILES): CCN(C(=O)Cc1nc(-c2ccccc2)oc1C)c1ccc(CC2SC(=O)NC2=O)cc1 (stereo not drawn)
- Normalization (Mus musculus [2]): 25%

Structure (SMILES): Cc1oc(-c2ccccc2)nc1CN(c1ccccc1)S(=O)(=O)c1ccc(CC2SC(=O)NC2=O)cc1 (stereo not drawn)
- Normalization (Mus musculus [3]): 32%

Structure (SMILES): Cc1oc(-c2ccccc2)nc1CN(C)S(=O)(=O)c1ccc(CC2SC(=O)NC2=O)cc1 (stereo not drawn)
- Normalization (Mus musculus [2]): 9%

Structure (SMILES): Cc1oc(-c2ccc3ccccc3c2)nc1CCC(=O)c1ccc(/C=C2\SC(=O)NC2=O)cc1
- Normalization (Mus musculus [5]): 38%
- Normalization (Mus musculus [4]): 90%

Structure (SMILES): O=C1NC(=O)C(Cc2ccc(C(O)CCc3ccccn3)cc2)S1 (stereo not drawn)
- Normalization (Mus musculus [1]): 13%

Structure (SMILES): Cc1oc(-c2ccccc2)nc1CNC(=O)c1ccc(CC2SC(=O)NC2=O)cc1 (stereo not drawn)
- Normalization (Mus musculus [2]): 50%
- Normalization (Mus musculus [3]): 49%

Structure (SMILES): Cc1oc(-c2ccc(O)cc2)nc1CCC(=O)c1ccc(CC2SC(=O)NC2=O)cc1 (stereo not drawn)
- Normalization (Mus musculus [4]): 0%

Structure (SMILES): O=C1NC(=O)C(Cc2ccc(C(=O)CCc3ccc(OCc4ccccc4)cc3)cc2)S1 (stereo not drawn)
- Normalization (Mus musculus [1]): 45%

Structure (SMILES): Cc1oc(-c2ccccc2)nc1CCS(=O)(=O)c1ccc(CC2SC(=O)NC2=O)cc1 (stereo not drawn)
- Normalization (Mus musculus [2]): 69%
- Normalization (Mus musculus [4]): 11%

Structure (SMILES): Cc1nc(-c2ccccc2)c(CCC(=O)c2ccc(CC3SC(=O)NC3=O)cc2)s1 (stereo not drawn)
- Normalization (Mus musculus [2]): 61%
- Normalization (Mus musculus [3]): 0%

Structure (SMILES): Cc1oc(-c2ccccc2)nc1CCCc1ccc(CC2SC(=O)NC2=O)cc1 (stereo not drawn)
- Normalization (Mus musculus [5]): 37%

Structure (SMILES): O=C1NC(=O)C(Cc2ccc(C(=O)CCc3ccco3)cc2)S1 (stereo not drawn)
- Normalization (Mus musculus [1]): 24%

Structure (SMILES): O=C1NC(=O)C(Cc2ccc(C(=O)/C=C/c3cccc(Cl)c3)cc2)S1 (stereo not drawn)
- Normalization (Mus musculus [1]): 4%

Structure (SMILES): Cc1oc(-c2ccco2)nc1CCC(=O)c1ccc(CC2SC(=O)NC2=O)cc1 (stereo not drawn)
- Normalization (Mus musculus [4]): 61%

Structure (SMILES): O=C1NC(=O)C(Cc2ccc(C(=O)/C=C/c3ccccc3Cl)cc2)S1 (stereo not drawn)
- Normalization (Mus musculus [2]): 65%
- Normalization (Mus musculus [1]): 44%

Structure (SMILES): Cc1oc(-c2ccccc2)nc1CNS(=O)(=O)c1ccc(CC2SC(=O)NC2=O)cc1 (stereo not drawn)
- Normalization (Mus musculus [2]): 0%

Structure (SMILES): O=C1NC(=O)C(Cc2ccc(C(=O)CCc3ccc(-c4ccccc4)cc3)cc2)S1 (stereo not drawn)
- Normalization (Mus musculus [2]): 54%
- Normalization (Mus musculus [1]): 71%

Structure (SMILES): Cc1oc(-c2ccccc2)nc1CC(=O)Nc1ccc(CC2SC(=O)NC2=O)cc1 (stereo not drawn)
- Normalization (Mus musculus [2]): 64%
- Normalization (Mus musculus [3]): 16%

Structure (SMILES): O=C1NC(=O)C(Cc2ccc(C(=O)/C=C/c3ccco3)cc2)S1 (stereo not drawn)
- Normalization (Mus musculus [1]): 65%

Structure (SMILES): Cc1oc(-c2ccccc2)nc1CC(=O)N(C)c1ccc(CC2SC(=O)NC2=O)cc1 (stereo not drawn)
- Normalization (Mus musculus [2]): 9%

Structure (SMILES): Cc1ccc(-c2nc(CCC(=O)c3ccc(/C=C4\SC(=O)NC4=O)cc3)c(C)o2)cc1
- Normalization (Mus musculus [5]): 27%
- Normalization (Mus musculus [4]): 0%

Structure (SMILES): O=C1NC(=O)C(Cc2ccc(C(=O)/C=C/c3ccccc3Cc3ccccc3)cc2)S1 (stereo not drawn)
- Normalization (Mus musculus [1]): 56%

Structure (SMILES): Cc1oc(-c2ccc(C(F)(F)F)cc2)nc1CCC(=O)c1ccc(/C=C2\SC(=O)NC2=O)cc1
- Normalization (Mus musculus [5]): 28%
- Normalization (Mus musculus [4]): 58%

Structure (SMILES): O=C1NC(=O)C(Cc2ccc(C(=O)Cc3ccccc3)cc2)S1 (stereo not drawn)
- Normalization (Mus musculus [1]): 0%

Structure (SMILES): O=C1NC(=O)C(Cc2ccc(C(=O)CCCc3ccccc3)cc2)S1 (stereo not drawn)
- Normalization (Mus musculus [1]): 26%

Structure (SMILES): Cc1oc(-c2ccccc2)nc1/C=C/C(=O)c1ccc(CC2SC(=O)NC2=O)cc1 (stereo not drawn)
- Normalization (Mus musculus [2]): 100%
- Normalization (Mus musculus [1]): 59%

Structure (SMILES): CCc1ccc(CCC(=O)c2ccc(CC3SC(=O)NC3=O)cc2)nc1 (stereo not drawn)
- Normalization (Mus musculus [2]): 0%
- Normalization (Mus musculus [1]): 41%

Structure (SMILES): CN(C)c1ccc(/C=C/C(=O)c2ccc(CC3SC(=O)NC3=O)cc2)cc1 (stereo not drawn)
- Normalization (Mus musculus [1]): 17%

Structure (SMILES): COc1ccc(-c2nc(CCC(=O)c3ccc(/C=C4\SC(=O)NC4=O)cc3)c(C)o2)cc1
- Normalization (Mus musculus [4]): 62%

Structure (SMILES): O=C1NC(=O)C(Cc2ccc(C(=O)CCc3csc(-c4ccccc4)n3)cc2)S1 (stereo not drawn)
- Normalization (Mus musculus [2]): 91%
- Normalization (Mus musculus [3]): 48%

Structure (SMILES): Cc1oc(-c2ccco2)nc1CCC(=O)c1ccc(/C=C2\SC(=O)NC2=O)cc1
- Normalization (Mus musculus [4]): 55%

Structure (SMILES): Cc1oc(-c2ccc(C(F)(F)F)cc2)nc1CCC(=O)c1ccc(CC2SC(=O)NC2=O)s1 (stereo not drawn)
- Normalization (Mus musculus [5]): 27%
- Normalization (Mus musculus [4]): 78%

Structure (SMILES): Cc1oc(-c2ccc3ccccc3c2)nc1CCS(=O)(=O)c1ccc(CC2SC(=O)NC2=O)cc1 (stereo not drawn)
- Normalization (Mus musculus [2]): 0%
- Normalization (Mus musculus [3]): 0%

Structure (SMILES): COc1ccc(-c2nc(CCC(=O)c3ccc(CC4SC(=O)NC4=O)cc3)c(C)o2)cc1 (stereo not drawn)
- Normalization (Mus musculus [5]): 43%
- Normalization (Mus musculus [4]): 95%

Structure (SMILES): O=C1NC(=O)C(Cc2ccc(C(=O)/C=C/c3ccccc3C(F)(F)F)cc2)S1 (stereo not drawn)
- Normalization (Mus musculus [2]): 39%
- Normalization (Mus musculus [1]): 57%

Structure (SMILES): Cc1ccccc1/C=C/C(=O)c1ccc(CC2SC(=O)NC2=O)cc1 (stereo not drawn)
- Normalization (Mus musculus [1]): 21%

Structure (SMILES): Cc1cc(-c2nc(CCC(=O)c3ccc(CC4SC(=O)NC4=O)cc3)c(C)o2)cc(C)c1O (stereo not drawn)
- Normalization (Mus musculus [5]): 30%
- Normalization (Mus musculus [4]): 100%

Structure (SMILES): Cc1oc(-c2ccc3ccccc3c2)nc1CCC(=O)c1ccc(CC2SC(=O)NC2=O)cc1 (stereo not drawn)
- Normalization (Mus musculus [4]): 39%

Structure (SMILES): Cc1oc(-c2ccccc2)nc1CN(C(=O)c1ccc(CC2SC(=O)NC2=O)cc1)c1ccccc1 (stereo not drawn)
- Normalization (Mus musculus [2]): 23%

Structure (SMILES): O=C1NC(=O)C(Cc2ccc(C(=O)/C=C/c3nc4ccccc4s3)cc2)S1 (stereo not drawn)
- Normalization (Mus musculus [1]): 0%
